Assay results: ChEMBL document CHEMBL3272018, “Synthesis of aziridinylallylaminophosphine oxides and sulfides as potential adjuvant cancer chemotherapeutic agents” (J Med Chem, 1976)
Activity calls are given as the source filed them. The calls are words filed in the database; no cut-off is given here.

Experiments:
[1] = Therapeutic index, ratio of LD50 for rat allografted with cytoxan-resistant rat Walker 256 cells to ED10 for antitumor activity against rat Walker 256 cells allografted in rat; conditions: read-out: TI
In short: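 Therapeutic index is LD50/ED10 in cytoxan-resistant Walker 256 solid tumour in rats. ED10 is the dose giving a 10% reduction, extrapolated from dose-response data.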

[2] = Therapeutic index, ratio of LD50 for rat allografted with rat Walker 256 cells to ED10 for antitumor activity against rat Walker 256 cells intramuscularly allografted in rat; type: cell-based; conditions: read-out: TI
In short: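 Therapeutic index is LD50/ED10 in the Walker 256 solid tumour system. ED10 is the dose giving a 10% tumour weight reduction, with values extrapolated from dose-response data.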

[3] = system: W256; assay: Antitumor activity against rat Walker 256 cells intramuscularly allografted in rat assessed as tumor growth inhibition at 1 mg/kg, qd administered for 5 days relative to control; type: functional; conditions: W256, im, 120 h, route intramuscular, read-out: TGI
In short: (§1)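 Dosed once daily for 5 days. Response is tumor progression in treated (T) versus untreated control (C) animals, expressed as T/C percentage. Host weight change is reported as the average net weight change of the test group minus that of the controls, in grams.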

[4] = system: W256; assay: Antitumor activity against rat Walker 256 cells intramuscularly allografted in rat assessed as survival rate at 0.25 mg/kg, qd administered for 5 days; type: functional, organism-based; design: dose 0.25 mg/kg
In short: (§2)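 Rats bearing Walker 256 carcinoma as a solid tumor; lines 1-8 use a cytoxan-resistant Walker 256 subline. Dosed once daily for 5 days. Treated (T) and untreated control (C) groups are compared, and the response is given as T/C percentage, reflecting increase in survival time. Host weight change is the average weight change of the test group minus that of the controls, in grams.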

[5] = system: Musca domestica; assay: Toxicity in male house fly assessed as lowest dose required to cause complete sterility administered in food; type: organism-based; conditions: in vivo, po
[6] = organism: Rattus norvegicus; assay: Toxicity in Wistar-Furth rat assessed as decrease in secondary spermatocytes measured for 24 hrs; type: organism-based; conditions: in vivo
In short: (§3)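 Wistar-Furth rats were injected daily for 5 days at the antifertility-study doses of 1 or 5 mg/kg, depending on agent. Testes or ovaries were taken at sacrifice after 1, 3 or 24 h. Cryostat frozen sections were fixed in 95% alcohol for 10 min and stained with acridine orange (DNA green, RNA red). Results were compared with untreated controls.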

[7] = system: W256; assay: Antitumor activity against cytoxan-resistant rat Walker 256 cells intramuscularly allografted in rat assessed as tumor growth inhibition at 2 mg/kg, qd administered for 5 days relative to control; type: functional; conditions: W256, im, 120 h, route intramuscular, read-out: TGI; in short: as §1
[8] = system: Rattus norvegicus; assay: Toxicity in rat allografted with rat Walker 256 cells intramuscularly assessed as change in body weight at 0.5 mg/kg, qd administered for 5 days; type: organism-based; design: dose 0.5 mg/kg, route intramuscular; conditions: in vivo, im, 120 h
In short: (§4)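 Walker 256 carcinoma solid-tumour system in rats (parent line, or the line resistant to cytoxan). Dosing was one injection per day for 5 days. Toxicity was taken as the average net body-weight change of the treated group minus the average net weight change of the untreated tumour-bearing controls, in grams.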

[9] = system: W256; assay: Antitumor activity against rat Walker 256 cells intramuscularly allografted in rat assessed as tumor growth inhibition at 0.5 mg/kg, qd administered for 5 days relative to control; type: functional; conditions: W256, im, 120 h, route intramuscular, read-out: TGI; in short: as §1
[10] = system: Rattus norvegicus; assay: Toxicity in rat allografted with rat Walker 256 cells intramuscularly assessed as change in body weight at 1 mg/kg, qd administered for 5 days; type: organism-based; design: dose 1 mg/kg, route intramuscular; conditions: in vivo, im, 120 h; in short: as §4
[11] = system: W256; assay: Antitumor activity against rat Walker 256 cells intramuscularly allografted in rat assessed as tumor growth inhibition at 2 mg/kg, qd administered for 5 days relative to control; type: functional; conditions: W256, im, 120 h, route intramuscular, read-out: TGI
In short: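 Walker 256 carcinoma grown as a solid tumour in rats, with one injection daily for 5 days. Response is given as T/C %, the treated-group measure over the untreated-control tumour measure; a smaller value means more activity. Host toxicity is the mean net weight change of treated minus control animals, in grams.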

[12] = system: Rattus norvegicus; assay: Toxicity in rat allografted with cytoxan-resistant rat Walker 256 cells intramuscularly assessed as change in body weight at 0.25 mg/kg, qd administered for 5 days; type: organism-based; design: dose 0.25 mg/kg, route intramuscular; conditions: in vivo, im, 120 h; in short: as §4
[13] = system: Rattus norvegicus; assay: Toxicity in rat allografted with cytoxan-resistant rat Walker 256 cells intramuscularly assessed as change in body weight at 0.12 mg/kg, qd administered for 5 days; type: organism-based; design: dose 0.12 mg/kg, route intramuscular; conditions: in vivo, im, 120 h
In short: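 Cytoxan-resistant Walker 256 solid tumour in rats, one injection daily for 5 days. Toxicity is the average net body-weight change of the treated group minus that of the untreated controls, in grams.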

[14] = organism: Rattus norvegicus; assay: Toxicity in Wistar-Furth rat assessed as effect on ovary measured for 24 hrs; type: organism-based, Female gonad; conditions: in vivo; in short: as §3
[15] = system: W256; assay: Antitumor activity against rat Walker 256 cells intramuscularly allografted in rat assessed as tumor growth inhibition at 0.25 mg/kg, qd administered for 5 days relative to control; type: functional; conditions: W256, im, 120 h, route intramuscular, read-out: TGI; in short: as §1
[16] = system: Rattus norvegicus; assay: Toxicity in rat allografted with rat Walker 256 cells intramuscularly assessed as change in body weight at 2 mg/kg, qd administered for 5 days; type: organism-based; design: dose 2 mg/kg, route intramuscular; conditions: in vivo, im, 120 h; in short: as §4
[17] = system: W256; assay: Antitumor activity against rat Walker 256 cells intramuscularly allografted in rat assessed as survival rate at 0.062 mg/kg, qd administered for 5 days; type: functional, organism-based; design: dose 0.062 mg/kg; in short: as §2
[18] = organism: Rattus norvegicus; assay: Toxicity in Wistar-Furth rat assessed as decrease in mature spermatocytes measured for 24 hrs; type: organism-based; conditions: in vivo; in short: as §3
[19] = system: W256; assay: Antitumor activity against rat Walker 256 cells intramuscularly allografted in rat assessed as survival rate at 0.031 mg/kg, qd administered for 5 days; type: functional, organism-based; design: dose 0.031 mg/kg; in short: as §2
[20] = system: Rattus norvegicus; assay: Toxicity in rat allografted with cytoxan-resistant rat Walker 256 cells intramuscularly assessed as change in body weight at 2 mg/kg, qd administered for 5 days; type: organism-based; design: dose 2 mg/kg, route intramuscular; conditions: in vivo, im, 120 h; in short: as §4
[21] = system: Rattus norvegicus; assay: Toxicity in rat allografted with rat Walker 256 cells intramuscularly assessed as change in body weight at 0.125 mg/kg, qd administered for 5 days; type: organism-based; design: dose 0.125 mg/kg, route intramuscular; conditions: in vivo, im, 120 h; in short: as §4
[22] = system: Rattus norvegicus; assay: Toxicity in rat allografted with cytoxan-resistant rat Walker 256 cells intramuscularly assessed as change in body weight at 0.5 mg/kg, qd administered for 5 days; type: organism-based; design: dose 0.5 mg/kg, route intramuscular; conditions: in vivo, im, 120 h; in short: as §4
[23] = system: W256; assay: Antitumor activity against rat Walker 256 cells intramuscularly allografted in rat assessed as survival rate at 0.125 mg/kg, qd administered for 5 days; type: functional, organism-based; design: dose 0.125 mg/kg; in short: as §2
[24] = Toxicity in rat allografted with rat Walker 256 cells intramuscularly; type: organism-based
[25] = system: Rattus norvegicus; assay: Toxicity in rat allografted with rat Walker 256 cells intramuscularly assessed as change in body weight at 0.062 mg/kg, qd administered for 5 days; type: organism-based; design: dose 0.062 mg/kg, route intramuscular; conditions: in vivo, im, 120 h; in short: as §4
[26] = system: W256; assay: Antitumor activity against cytoxan-resistant rat Walker 256 cells intramuscularly allografted in rat assessed as tumor growth inhibition at 0.25 mg/kg, qd administered for 5 days relative to control; type: functional; conditions: W256, im, 120 h, route intramuscular, read-out: TGI; in short: as §1
[27] = system: Rattus norvegicus; assay: Toxicity in rat allografted with cytoxan-resistant rat Walker 256 cells intramuscularly assessed as change in body weight at 1 mg/kg, qd administered for 5 days; type: organism-based; design: dose 1 mg/kg, route intramuscular; conditions: in vivo, im, 120 h; in short: as §4
[28] = system: W256; assay: Antitumor activity against cytoxan-resistant rat Walker 256 cells intramuscularly allografted in rat assessed as survival rate at 1 mg/kg, qd administered for 5 days; type: functional, organism-based; design: dose 1 mg/kg; in short: as §2
[29] = system: W256; assay: Antitumor activity against rat Walker 256 cells intramuscularly allografted in rat assessed as tumor growth inhibition; type: functional; conditions: W256, im; in short: as §1
[30] = system: W256; assay: Antitumor activity against cytoxan-resistant rat Walker 256 cells intramuscularly allografted in rat assessed as tumor growth inhibition at 1 mg/kg, qd administered for 5 days relative to control; type: functional; conditions: W256, im, 120 h, route intramuscular, read-out: TGI; in short: as §1
[31] = system: W256; assay: Antitumor activity against rat Walker 256 cells intramuscularly allografted in rat assessed as tumor growth inhibition at 0.031 mg/kg, qd administered for 5 days relative to control; type: functional; conditions: W256, im, 120 h, route intramuscular, read-out: TGI; in short: as §1
[32] = system: W256; assay: Antitumor activity against cytoxan-resistant rat Walker 256 cells intramuscularly allografted in rat assessed as survival rate at 0.5 mg/kg, qd administered for 5 days; type: functional, organism-based; design: dose 0.5 mg/kg; in short: as §2
[33] = system: W256; assay: Antitumor activity against cytoxan-resistant rat Walker 256 cells intramuscularly allografted in rat assessed as tumor growth inhibition at 0.5 mg/kg, qd administered for 5 days relative to control; type: functional; conditions: W256, im, 120 h, route intramuscular, read-out: TGI; in short: as §1
[34] = system: W256; assay: Antitumor activity against cytoxan-resistant rat Walker 256 cells intramuscularly allografted in rat assessed as survival rate at 0.12 mg/kg, qd administered for 5 days; type: functional, organism-based; design: dose 0.12 mg/kg; in short: as §2
[35] = system: W256; assay: Antitumor activity against rat Walker 256 cells intramuscularly allografted in rat assessed as tumor growth inhibition at 0.125 mg/kg, qd administered for 5 days relative to control; type: functional; conditions: W256, im, 120 h, route intramuscular, read-out: TGI; in short: as §1
[36] = system: W256; assay: Antitumor activity against rat Walker 256 cells intramuscularly allografted in rat assessed as survival rate at 0.5 mg/kg, qd administered for 5 days; type: functional, organism-based; design: dose 0.5 mg/kg; in short: as §2
[37] = system: Rattus norvegicus; assay: Toxicity in rat allografted with rat Walker 256 cells intramuscularly assessed as change in body weight at 0.031 mg/kg, qd administered for 5 days; type: organism-based; design: dose 0.031 mg/kg, route intramuscular; conditions: in vivo, im, 120 h; in short: as §4
[38] = system: Musca domestica; assay: Toxicity in male house fly assessed as lowest dose required to cause complete sterility administered in sugar; type: organism-based; conditions: in vivo, po
[39] = system: Rattus norvegicus; assay: Toxicity in rat allografted with rat Walker 256 cells intramuscularly assessed as change in body weight at 0.25 mg/kg, qd administered for 5 days; type: organism-based; design: dose 0.25 mg/kg, route intramuscular; conditions: in vivo, im, 120 h; in short: as §4
[40] = system: W256; assay: Antitumor activity against rat Walker 256 cells intramuscularly allografted in rat assessed as tumor growth inhibition at 0.062 mg/kg, qd administered for 5 days relative to control; type: functional; conditions: W256, im, 120 h, route intramuscular, read-out: TGI; in short: as §1
[41] = system: W256; assay: Antitumor activity against cytoxan-resistant rat Walker 256 cells intramuscularly allografted in rat assessed as survival rate at 0.25 mg/kg, qd administered for 5 days; type: functional, organism-based; design: dose 0.25 mg/kg; in short: as §2
[42] = system: W256; assay: Antitumor activity against cytoxan-resistant rat Walker 256 cells intramuscularly allografted in rat assessed as tumor growth inhibition at 0.12 mg/kg, qd administered for 5 days relative to control; type: functional; conditions: W256, im, 120 h, route intramuscular, read-out: TGI; in short: as §1

## C=CCN(CC=C)P(=O)(N1CC1)N1CC1
[1]
  selectivity ratio: 2.5
[2]
  selectivity ratio: 10
[3]
  inhibition in vivo at 1 mg/kg: 0%
[4]
  Activity: Active
[5]
  Activity: 0.1%
[6]
  Activity: Toxic
[7]
  inhibition in vivo at 2 mg/kg: 9%
[8]
  Activity: -6 g
[9]
  inhibition in vivo at 0.5 mg/kg: 0%
[10]
  Activity: -26 g
[11]
  inhibition in vivo at 2 mg/kg: 0%
[12]
  Activity: 0 g
[13]
  Activity: -14 g
[14]
  Activity: Non-toxic
[15]
  inhibition in vivo at 0.25 mg/kg: 0%
[16]
  Activity: -44 g
[17]
  Activity: Active
[18]
  Activity: Non-toxic
[19]
  Activity: Active
[20]
  Activity: -2 g
[21]
  Activity: -1 g
[22]
  Activity: -13 g
[23]
  Activity: Active
[24]
  LD50: 5 mg/kg
[25]
  Activity: -5 g
[26]
  inhibition in vivo at 0.25 mg/kg: 60%
[27]
  Activity: -13 g
[28]
  Activity: Active
[29]
  ED10: 0.5 mg/kg
[30]
  inhibition in vivo at 1 mg/kg: 40%
[31]
  inhibition in vivo at 0.031 mg/kg: 24%
[32]
  Activity: Active
[33]
  inhibition in vivo at 0.5 mg/kg: 58%
[34]
  Activity: Active
[35]
  inhibition in vivo at 0.125 mg/kg: 1%
[36]
  Activity: Active
[37]
  Activity: 0 g
[38]
  Activity: 0.05%
[39]
  Activity: -12 g
[40]
  inhibition in vivo at 0.062 mg/kg: 7%
[41]
  Activity: Active
[42]
  inhibition in vivo at 0.12 mg/kg: 98%
